b-catenin transl = alters nuclear translocation of beta-catenin in HeLa cells; 190,000 compounds, 0.3% hits; immunofluorescence imaging; nuclear translocation activity, % at 5 µM;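 active = nuclear translocation activity above 50% at 5 µM, with a well cell count of 50 or more; inconclusive = wells under 50 cells across six images, flagged as toxic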;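 also: per-cell ratio of nuclear to cytoplasmic median beta-catenin stain intensity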
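Assay system: human HeLa cells, native beta-catenin; doses: 5 µM primary, 0.02–20 µM confirmation; incubation: compound treatment 24 h, 37°C, 5% CO2; technique: fluorescence imaging of beta-catenin antibody stain plus DAPI; measure: % activation, nuclear-to-cytoplasmic median beta-catenin signal ratio per cell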
Pf gamet viab = kills late stage P. falciparum gametocytes; AID 743093; P. falciparum stage V gametocytes, ATP luminescence, 24 h; 150,000 compounds, 0.065% hits; inhibition, % at 10.9 µM;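 active = inhibition above the mean plus 3 SD of compounds within the control limits, set per campaign, cut at about 38% in these data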
MT stabilize HCS = stabilizes microtubules in HeLa cells | HeLa tubulin immunostaining HCS, 24 h; share of cells brighter than vehicle mean+2SD | % tubulin-high responders, % at 10 µM | 200,000 compounds, 0.83% hits | AID 2205;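 active = plate Z-score above 3 for both tubulin-high and condensed-nucleus cell shares, with cell loss under 80%, at 10 µM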;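 also: anti alpha tubulin signal scored within the nucleus-defined area of each cell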
WT yeast gro inh = growth inhibition of WT yeast, mitochondrial fusion screen; mitochondrial fusion phenotypic screen, WT strain; inhibition, % at 10 µM; 190,000 compounds, 2.1% hits; AID 1362; in the data active = inhibition above about 58%; tested in S. cerevisiae
Cl transport mod = modulates chloride dependent transport by human KCC2; Q9H2X9; KCC2 cells, thallium flux FluoZin-2 fluorescence; B-score of Tl+ flux slope (higher = more flux/activation; lower = inhibition) at 10 µM; 190,000 compounds, 2.2% hits; AID 1456;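 active = thallium flux slope and its plate-corrected score both differing from the plate sample mean at a set confidence after two filtering rounds, in either direction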;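 also: slope of fluorescence scaled to starting intensity during 10 to 20 s after thallium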
Target sequence (Q9H2X9 whole entry, looked up): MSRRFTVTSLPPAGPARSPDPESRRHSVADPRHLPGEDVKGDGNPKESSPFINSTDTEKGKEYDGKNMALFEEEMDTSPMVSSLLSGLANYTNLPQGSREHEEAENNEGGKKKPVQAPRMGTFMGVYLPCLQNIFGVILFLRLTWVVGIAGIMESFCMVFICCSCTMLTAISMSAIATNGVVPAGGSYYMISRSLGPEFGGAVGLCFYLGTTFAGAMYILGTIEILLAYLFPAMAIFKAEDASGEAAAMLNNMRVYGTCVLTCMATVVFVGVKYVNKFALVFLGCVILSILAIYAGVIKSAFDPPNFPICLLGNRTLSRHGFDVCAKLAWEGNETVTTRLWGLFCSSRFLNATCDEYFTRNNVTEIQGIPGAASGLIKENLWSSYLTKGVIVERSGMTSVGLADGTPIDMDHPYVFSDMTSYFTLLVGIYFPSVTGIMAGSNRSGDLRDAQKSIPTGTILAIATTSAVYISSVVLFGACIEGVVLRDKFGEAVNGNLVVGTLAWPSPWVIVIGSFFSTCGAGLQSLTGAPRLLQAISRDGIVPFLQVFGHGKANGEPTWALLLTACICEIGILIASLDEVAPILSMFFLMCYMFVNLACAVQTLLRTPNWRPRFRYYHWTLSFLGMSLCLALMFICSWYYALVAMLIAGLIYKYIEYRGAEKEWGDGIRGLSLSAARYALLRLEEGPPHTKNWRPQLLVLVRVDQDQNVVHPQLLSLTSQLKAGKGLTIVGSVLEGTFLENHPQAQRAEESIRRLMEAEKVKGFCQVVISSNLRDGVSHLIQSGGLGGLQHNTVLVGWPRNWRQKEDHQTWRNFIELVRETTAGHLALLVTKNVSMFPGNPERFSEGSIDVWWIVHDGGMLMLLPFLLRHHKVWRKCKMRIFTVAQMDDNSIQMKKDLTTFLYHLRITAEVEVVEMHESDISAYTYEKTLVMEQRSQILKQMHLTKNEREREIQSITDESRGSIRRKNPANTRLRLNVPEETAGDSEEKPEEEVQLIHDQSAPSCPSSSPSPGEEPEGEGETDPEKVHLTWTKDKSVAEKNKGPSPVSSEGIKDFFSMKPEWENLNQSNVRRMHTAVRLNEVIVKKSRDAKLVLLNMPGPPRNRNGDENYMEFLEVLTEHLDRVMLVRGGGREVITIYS
KCC2 secondary = KCC2 (human) modulation, secondary assay; normalised thallium flux (F/F0 slope) at 10 µM; HEK293-KCC2, thallium flux, FluoZin2 fluorescence; stronger effect = higher value; shares compounds with Cl transport mod; 3,700 compounds, 15% hits; AID 1713;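 active = thallium flux slope above the same plate's solvent-only control mean plus 3 SD; inconclusive = the two replicate wells disagree; inactive = no significant difference from solvent-only control wells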
KCC2 bumet counter = thallium flux despite bumetanide block in KCC2 cells, secondary assay 3; shares compounds with Cl transport mod; HEK293-KCC2 + bumetanide/ouabain, thallium flux FluoZin2; stronger effect = higher value; normalized thallium flux at 10 µM; 3,700 compounds, 49% hits; AID 1714;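 active = thallium entry rate above the same plate's blocked-transporter control wells by more than 3 SD; inconclusive = the two repeat wells disagree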;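 also: raw slope of fluorescence over initial fluorescence between 10 and 20 s after thallium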
KCC2 sec2 = KCC2 (human) modulation, second secondary assay. shares compounds with Cl transport mod. normalized thallium flux at 10 µM. HEK293-KCC2, thallium flux FluoZin2 fluorescence; actives lie on both sides; F/F0 rise rate, 10–20 s post-thallium. 3,700 compounds, 23% hits;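 active = thallium flux slope more than 3 SD above or below the plate's solvent-only control mean, mostly below; inconclusive = the two repeat wells disagreed; inactive = no significant shift from solvent-only controls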
HEK293 Tl flux = parental HEK flux effect, counter-screen; AID 1716; 3,700 compounds, 46% hits; shares compounds with Cl transport mod; thallium flux rate (normalised fluorescence) at 10 µM; HEK293 parental cells, thallium flux FluoZin2, ouabain; baseline-ratio fluorescence slope, 10–20 s after thallium;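 active = thallium flux rate significantly above the same plate's solvent-only control wells, beyond their mean plus 3 SD; inconclusive = the two replicate wells gave conflicting results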
KCC2 retest ouab = confirmation of human KCC2 modulators with ouabain; raw Tl+ flux slope (below DMSO = inhibition, above = activation) at 10 µM; shares compounds with Cl transport mod; 3,700 compounds, 48% hits; HEK293-KCC2, thallium flux FluoZin2 fluorescence; bidirectional: low = inhibitor, high = activator; AID 1717;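 active = thallium flux slope beyond 3 SD from same-plate DMSO control mean in most replicates, usually higher, sometimes lower; inconclusive = repeat tests gave conflicting results; inactive = no significant difference from controls in most replicates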;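 also: slope of initial-normalized fluorescence between seconds 10 and 20 after thallium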
HEK counter2 = acts in parental HEK cells, second KCC2 counter-screen; shares compounds with Cl transport mod; thallium flux slope at 10 µM; HEK293 parental, thallium flux FluoZin-2 fluorescence slope; 3,700 compounds, 33% hits; AID 1718;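 active = thallium flux slope above the same plate's solvent-control mean plus 3 SD in both duplicate wells; inconclusive = duplicate wells that disagreed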;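 also: run without ouabain in cells lacking the KCC2 cotransporter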
A number is an active result; - = inactive; ? = inconclusive; . = no result given. Only some compounds are listed: those with a hit (about 4% of all), similar ones and a draw of the others.

SMILES	b-catenin transl	Pf gamet viab	MT stabilize HCS	WT yeast gro inh	Cl transport mod	KCC2 secondary	KCC2 bumet counter	KCC2 sec2	HEK293 Tl flux	KCC2 retest ouab	HEK counter2
O=C(NC(=S)NCC1CCCO1)c1ccc(Br)o1 (stereo not given)	-	-	-	-	51	-	0.049	0.045	0.037	0.043	0.032
CC(C)(C)C(=O)NNC(=O)COc1ccc2ccccc2c1Br	-	-	-	-	7.8	-	0.0203	-	0.0106	0.0274	?
Brc1ccccc1-c1nnc2sc(Cc3ccccc3)nn12	-	.	-	-	-4.05	-	-	?	?	0.0129	-
CC1=C(C(=O)Nc2ccccc2)C(c2cccs2)NC(=O)N1 (stereo not given)	-	-	-	-	-	.	.	.	.	.	.
O=C(O)COCC(=O)NCc1csc2ccccc12	-	-	.	.	-	.	.	.	.	.	.
O=C(NC(=S)Nc1ccccc1N1CCCC1)c1ccco1	-	-	.	.	134	0.042	0.11	0.056	0.072	0.068	0.062
Cc1ccccc1NC(=O)c1ccccc1N(C)S(=O)(=O)c1ccccc1	.	-	.	.	.	.	.	.	.	.	.
C=CCSc1n[nH]c2nc3c(c(=O)n12)C1(CCCC1)Cc1ccccc1-3	-	.	-	-	.	-	?	-	?	-	-
CSc1ccccc1NC(=S)Nc1ccc(S(N)(=O)=O)cc1	-	-	-	-	3.02	-	0.00752	-	0.00965	?	?
S=C(N/N=C/c1ccccc1Cl)Nc1cccc(Cl)c1Cl	-	-	.	.	6.98	-	0.045	0.0467	0.0312	0.0479	0.026
CCn1ncc(/C=N/NC(=O)c2cc(Cl)ccc2OC)c1C	.	-	-	-	-	.	.	.	.	.	.
CSC(=S)N/N=C/c1ccc(Br)cc1	-	-	-	68	68	0.026	0.088	0.048	0.037	0.046	0.038
C/C(=N\NC(=S)NC(C)C)c1ccccc1OC(F)F	-	.	-	-	5.98	-	0.00966	-	0.0123	-	0.0151
CC1C/C(=N\NC(=O)c2cccnc2)CC(C)(C)C1 (stereo not given)	-	-	-	-	-	.	.	.	.	.	.
COc1ccc(/C=C/C(=O)NC(=S)NNC(=O)c2cccs2)cc1	-	.	-	-	11.5	-	0.0234	-	0.022	0.0365	0.0215
COc1ccc([N+](=O)[O-])cc1NC(=O)c1ccccc1N(C)S(C)(=O)=O	-	-	-	-	-	.	.	.	.	.	.
CSc1nc(S(=O)(=O)c2ccccc2)c(Cl)s1	-	-	-	-	-	.	.	.	.	.	.
C=CCn1nc(-c2ccccc2)c(N2CCCCC2)cc1=O	-	.	-	-	-	.	.	.	.	.	.
C=CCN=c1scc(-c2ccc(F)cc2)n1/N=C/c1ccccn1	-	-	-	-	-	.	.	.	.	.	.
S=C(Nc1ccccc1)Nc1ccc(Cl)cn1	-	.	-	-	5.8	-	0.0165	-	0.0105	-	-
C=CCc1ccccc1Oc1cc(F)nc(N)n1	.	-	.	.	.	.	.	.	.	.	.
C/C(=N\NC(=O)c1nc2ccccn2c1C)c1cc2ccccc2o1	-	-	-	-	15.7	-	0.0654	0.0471	0.0358	0.0499	0.0391
O=C(Nc1nnc(C2CC2)s1)C1CC(=O)N(c2ccc3c(c2)OCCO3)C1 (stereo not given)	-	-	-	-	-	.	.	.	.	.	.
CSc1nc2n(n1)C(C)C1=C(CCCC1=O)N2 (stereo not given)	-	-	-	-	-	.	.	.	.	.	.
CCC1(c2ccccc2)NC(=S)N(c2ccc(C)cc2)N1 (stereo not given)	.	.	-	62	78	0.031	0.1	0.073	0.093	0.092	0.091
SMILES	b-catenin transl	Pf gamet viab	MT stabilize HCS	WT yeast gro inh	Cl transport mod	KCC2 secondary	KCC2 bumet counter	KCC2 sec2	HEK293 Tl flux	KCC2 retest ouab	HEK counter2
Cc1ccc(Cc2cnc(N3C(=N)SC(C)C3=O)s2)cc1 (stereo not given)	-	-	-	-	10.6	-	0.0303	-	0.0183	0.0303	-
O=C(Cc1coc(-c2ccc(F)cc2)n1)Nc1ccccc1	-	.	-	-	-3.84	-	-	?	-	0.0355	-
CN(C)c1ccc(/C=N/n2c(-c3ccccc3Br)n[nH]c2=S)cc1	-	-	.	.	5.79	-	0.023	-	0.0124	?	-
O=C(Nc1nc2c(Br)cc(Br)cc2c(=O)s1)c1ccco1	-	-	.	.	17	0.0268	0.03	-	0.0397	0.032	0.0132
Clc1cccc(CN2CCC(Cc3ccccc3)CC2)c1	-	.	-	-	-	.	.	.	.	.	.
COc1ccc(C(OC(=O)c2ccco2)C(=O)NC(C)(C)C)cc1OC (stereo not given)	.	-	.	.	.	.	.	.	.	.	.
O=C(CN1C(=O)S/C(=C\C=C\c2ccccc2)C1=O)Nc1ccccc1C(=O)O	-	-	.	.	-5.9	-	-	?	?	0.014	-
CCOC(=O)C(=CNc1cccnc1Oc1ccc(C)c2c1CCC2)C(=O)OCC	-	-	.	.	-	.	.	.	.	.	.
CCCn1c(=S)[nH]c2cc(Cl)ccc21	-	-	.	.	54.6	0.0425	0.0878	0.0486	0.0467	0.0514	0.0447
Cn1cc(CN2CCN(c3ncccn3)CC2)c(-c2cccc(Cl)c2)n1	-	-	-	-	-	.	.	.	.	.	.
NC(N)=Nc1nc(-c2ccccc2)c2cc(F)ccc2n1	-	-	-	-	-	.	.	.	.	.	.
CC(NS(=O)(=O)c1cccc(Cl)c1)C(=O)N(C)C1CCN(C)CC1 (stereo not given)	-	-	-	-	-	.	.	.	.	.	.
CCN(CC)c1c([N+](=O)[O-])ncn1C	-	-	-	-	.	-	-	-	?	-	?
O=C(/C=C/c1ccc(Br)cc1)NC(=S)NNC(=O)c1ccco1	-	.	-	-	3.92	-	0.0103	-	?	-	-
C=CCNC(=S)Nc1ccc(F)cc1F	-	-	-	-	-	.	.	.	.	.	.
CN(C(=O)CSc1ncnc2sc(-c3ccccc3)cc12)C1CCS(=O)(=O)C1 (stereo not given)	-	-	-	-	138	-	0.107	0.108	0.115	0.102	0.114
c1ccc(-c2nn[nH]n2)nc1	-	-	.	.	-	.	.	.	.	.	.
N#C/C(=C\c1ccc(O)c(O)c1)C(=O)NCCCc1ccccc1	-	.	-	-	-	-	-	-	-	?	-
C/C(=N\NC(=S)Nc1cc(S(=O)(=O)N2CCOCC2)ccc1Cl)c1ccccc1F	-	.	-	-	6.94	?	0.0249	-	0.0154	0.0437	-

Source: PubChem
